Assay outcomes from PubChem.
Most compounds without a hit are left out; they make up all but 9.2% or so of the library.
bCat KO growth – primary screen for growth suppressors in beta-catenin knockout HCT116 cells (colon tumor, human). HCT116 beta-catenin knockout viability, CellTiter-Glo, 60 h; active compounds read low. viability, % at 10 µM. hit rate 1.5% among 140,000. AID 818, 2007;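 active means viability at or under a set limit, the compound median less 4 SD, cut at about 6% in these data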;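 further: 0% = Hyamine 1622 control at 20 µM and 100% = untreated cell control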
Autophagy mod – autophagy modulators in MEF cells, primary screen, imaging, high-content, MEF GFP-LC3; MEF GFP-LC3 puncta imaging; test concentration mostly 10 µM; calls only at 10 µM (by protocol); hit rate 0.98% among 190,000; AID 463193, 2010;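 active means percentage of spot-positive cells more than 3 SD above its plate mean, without a fluorescence outlier flag or 80% toxicity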;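 further: spot-positive cell cutoff set from DMSO-treated cells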
Dynein transport – inhibitors of GR-EGFP nuclear translocation, primary screen, dynein cargo transport inhibitor project, imaging, high-content, 3617.4 mouse cells. hit rate 0.47% among 220,000. test concentration mostly 20 µM; stimulated with dexamethasone, 1 µM; active compounds read low. z-score, hits read low;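 active means plate z-score of nuclear minus cytoplasmic receptor signal below a set negative limit, without overly bright fluorescence or cell loss, cut at about -3.5 in these data, passing the limit was not always enough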;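 further: z-score of nuclear minus cytoplasmic ring GR-EGFP intensity difference per well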
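medium = tetracycline-free induction medium containing charcoal-stripped FBS | probe or stimulus = dexamethasone, 1.0 µM final | timing = 48 h induction, then 1 h compound, then 30 min agonist, 37 °C | detection = automated 10x imaging of fixed Hoechst-stained cells | read-out basis = nuclear versus cytoplasmic GR-EGFP signal, averaged per well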
PTEN del growth – growth suppression of PTEN-null HCT116, primary screen, cell-based, CellTiter-Glo; HCT116 PTEN-null viability, 60 h; active compounds read low; viability, % at 10 µM; hit rate 1.2% among 140,000; AID 827, 2007;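 active means viability at or below a set limit, 4 SD under the median of all tested compounds, cut at about 3.7% in these data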;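 further: PTEN knockout HCT116 line with beta catenin targeted HCT116 as companion control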
L major viab – Leishmania major promastigote growth inhibition, primary screen; Leishmania major promastigotes, resazurin fluorescence viability; inhibition, % at 10 µM; hit rate 9% among 200,000; AID 1063, 2008; in the data active means inhibition above about 50%;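 further: promastigotes grown with compound for 44 hours at 28 °C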
* marks the source's active call; other numbers are inactive results.

For Cc1ccc(/C(O)=C2\C(=O)C(=O)N(CC(C)O)C2c2ccc(N(C)C)cc2)cc1 (centres undefined) the results were bCat KO growth 96, Autophagy mod inactive, Dynein transport -0.66, PTEN del growth 101 and L major viab -3.
For COc1ccccc1CNC(=O)c1ccccc1N(C)S(C)(=O)=O the results were bCat KO growth 104, Autophagy mod inactive, Dynein transport -0.11, PTEN del growth 114 and L major viab -3.
For Cc1cccnc1NCc1ccc(O)c2ncccc12 the results were bCat KO growth 3.9*, Autophagy mod inactive, Dynein transport -1.5, PTEN del growth 2.5* and L major viab 58*.
`CC(c1ccccc1)n1c(-c2cccs2)nc2c(c(=O)c3ccccc3n2C)c1=O` (centres undefined) gave Dynein transport 0.55.
Cc1cccnc1Nc1nc(-c2ccc(O)c(O)c2)cs1 was read as bCat KO growth 34, Autophagy mod inactive, Dynein transport 0.96, PTEN del growth 16 and L major viab 58*.
For Cc1[nH]c(=O)[nH]c(=O)c1/C=N/NC(=O)[C@H](C)N the results were Dynein transport 1.
For COC(=O)c1ccc(/C=N\NC(=O)c2ccc(C)cc2Cl)cc1 the results were bCat KO growth 86, Autophagy mod inactive, Dynein transport -0.43, PTEN del growth 88 and L major viab -5.
Screening COc1cccc(C2[C@H](C)C3(CCN2C)OCCO3)c1 (some centres undefined) returned bCat KO growth 89, Autophagy mod inactive, Dynein transport 0.17, PTEN del growth 93 and L major viab -3.
COc1ccc(-n2nnnc2SCC(=O)Nc2ccccc2N2CCOCC2)cc1 was read as Autophagy mod inactive, Dynein transport -0.064 and L major viab 99*.
CC(Nc1ccc2c(c1)OCCO2)C(=O)N1CCc2ccccc21 (centres undefined) was read as Autophagy mod inactive, Dynein transport -0.56 and L major viab -1.
N#Cc1c(Cl)nsc1NC(=O)c1ccccc1 was read as Autophagy mod active, Dynein transport 0.19 and L major viab 10.
O=C(O)c1ccc(C(=O)C(=O)c2ccccc2)cc1 was read as Dynein transport 2.1.
`CCN(CC)CCCNC(=O)C1CCN(C(=O)c2cc3sccc3n2Cc2ccc(F)cc2)CC1` gave bCat KO growth 55, Autophagy mod inactive, Dynein transport -0.5, PTEN del growth 69 and L major viab 99*.
O=C(CCC1CCCN(c2ncccn2)C1)NCc1ccc(F)c(F)c1 (centres undefined) was read as Autophagy mod inactive, Dynein transport 0.12 and L major viab -7.
COc1ccc(C2=NN3C(=O)c4c(ccc(OC)c4OC)C3C2)cc1 (centres undefined) was read as bCat KO growth 110, Autophagy mod inactive, Dynein transport 0.042, PTEN del growth 101 and L major viab 60*.
`COc1ccc(-c2nn(-c3ccccc3)cc2/C=C/C(=O)O)cc1[N+](=O)[O-]` gave Dynein transport -0.28.
CCOc1ccc(NS(=O)(=O)c2ccc(NC(=O)C3CCCO3)cc2)cc1 (centres undefined) was read as bCat KO growth 74, Autophagy mod inactive, Dynein transport -0.98, PTEN del growth 68 and L major viab -4.
Screening CN(C)CCNC(=O)/C(=C/c1ccc(-c2cccc(Cl)c2)o1)NC(=O)c1ccccc1 returned bCat KO growth 1.6*, Autophagy mod inactive, Dynein transport -0.23, PTEN del growth 1.6* and L major viab 100*.
For COCCN(CC(=O)NC1CCCCC1)C(=O)CSc1nc2ccccc2o1 the results were bCat KO growth 85, Autophagy mod inactive, Dynein transport -1.2, PTEN del growth 90 and L major viab -10.
Clc1ccc(OCCSc2ncccn2)c(Br)c1 was read as Autophagy mod inactive, Dynein transport -0.35 and L major viab 1.
Screening O=C1[C@@H]2Cc3c([nH]c4ccccc34)[C@@H](c3ccccc3)N2C(=O)[C@@H]2Cc3c([nH]c4ccccc34)[C@@H](c3ccccc3)N12 returned bCat KO growth 1.4*, Autophagy mod inactive, Dynein transport -0.73, PTEN del growth 1.5* and L major viab 76*.
